# From ChEMBL document CHEMBL5038575, “Novel Functionalized Cannabinoid Receptor Probes: Development of Exceptionally Potent Agonists” (J Med Chem, 2021)
# Calls of active or inactive are those of the source. No cut-off for these calls is given here.
# Target: Cannabinoid receptor 1 (Rattus norvegicus, UniProt P20272)
# Assay: Displacement of [3H]CP55940 from rat brain membrane CB1 receptor assessed as inhibition constant incubated for 1 hr by TopCount scintillation counting method
# Format: cell membranes
# Details: not given
# How it was run: (§1)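 Competition binding against [³H]CP-55,940. CB1 from rat brain membranes; CB2 from membranes of HEK293 cells expressing mouse or human CB2. IC50 obtained by nonlinear regression and converted to Ki. Three independent experiments in triplicate; mean with SEM.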
# Chain of Cannabinoid receptor 1 (Rattus norvegicus, UniProt P20272) (P20272 whole entry): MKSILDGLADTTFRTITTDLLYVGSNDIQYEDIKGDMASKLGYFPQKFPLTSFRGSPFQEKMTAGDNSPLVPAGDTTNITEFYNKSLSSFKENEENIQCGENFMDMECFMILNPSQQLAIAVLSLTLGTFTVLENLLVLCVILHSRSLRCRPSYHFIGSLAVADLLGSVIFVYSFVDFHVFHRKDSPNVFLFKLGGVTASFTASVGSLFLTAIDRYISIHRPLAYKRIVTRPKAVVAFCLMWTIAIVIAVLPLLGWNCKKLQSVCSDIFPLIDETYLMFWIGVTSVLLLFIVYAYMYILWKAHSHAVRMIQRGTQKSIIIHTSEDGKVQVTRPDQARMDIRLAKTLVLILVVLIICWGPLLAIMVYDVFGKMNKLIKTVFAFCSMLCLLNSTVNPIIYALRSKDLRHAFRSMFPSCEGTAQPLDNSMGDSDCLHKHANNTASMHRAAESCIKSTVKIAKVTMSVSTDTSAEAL
row,Structure (SMILES),Ki [nM]
1,CC1(C)Oc2cc(C3(CCCCCCCC#N)CCCC3)cc(O)c2[C@@H]2C[C@H](CO)CC[C@H]21,0.5
2,CC1(C)Oc2cc(C3(CCCCCCN=C=S)CCCC3)cc(O)c2[C@@H]2C[C@H](CO)CC[C@H]21,1.1
3,CC1(C)Oc2cc(C3(CCCCCCCN=C=S)CCCC3)cc(O)c2[C@@H]2C[C@H](CN=C=S)CC[C@H]21,37.6
4,CC(C)(CCCCCCN=C=S)c1cc(O)c2c(c1)OC(C)(C)[C@@H]1CC[C@@H](CO)C[C@@H]21,0.39
5,CC1(C)Oc2cc(C3(CCCCCCCC#N)CCCC3)cc(O)c2[C@@H]2C[C@H](CN=C=S)CC[C@H]21,0.4
6,CC1(C)Oc2cc(C3(CCCCCCCN=[N+]=[N-])CCCC3)cc(O)c2[C@@H]2C[C@H](CN=[N+]=[N-])CC[C@H]21,0.7
7,CC1(C)Oc2cc(C3(CCCCCCCN=C=S)CCCC3)cc(O)c2[C@@H]2C[C@H](CO)CC[C@H]21,0.4

# Target: Cannabinoid receptor 2 (Mus musculus, UniProt P47936)
# Sequence (P47936 whole entry): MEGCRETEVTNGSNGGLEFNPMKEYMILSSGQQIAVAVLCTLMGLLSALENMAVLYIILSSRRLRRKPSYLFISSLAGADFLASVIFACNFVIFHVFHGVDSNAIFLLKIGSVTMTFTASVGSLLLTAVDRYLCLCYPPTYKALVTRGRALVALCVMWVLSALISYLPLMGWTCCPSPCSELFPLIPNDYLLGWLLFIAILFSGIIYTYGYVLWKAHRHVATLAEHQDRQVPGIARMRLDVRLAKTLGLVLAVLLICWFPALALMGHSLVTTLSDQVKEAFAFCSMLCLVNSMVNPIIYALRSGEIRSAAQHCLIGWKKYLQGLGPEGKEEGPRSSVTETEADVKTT
# Assay: Displacement of [3H]CP55940 from mouse CB2 expressed in HEK293 cell membrane assessed as inhibition constant incubated for 1 hr by TopCount scintillation counting method
# Format: cell membranes
# Details: not given
# How it was run: as §1
row,Structure (SMILES),Ki [nM]
1,CC1(C)Oc2cc(C3(CCCCCCCC#N)CCCC3)cc(O)c2[C@@H]2C[C@H](CO)CC[C@H]21,0.9
2,CC1(C)Oc2cc(C3(CCCCCCN=C=S)CCCC3)cc(O)c2[C@@H]2C[C@H](CO)CC[C@H]21,0.9
3,CC1(C)Oc2cc(C3(CCCCCCCN=C=S)CCCC3)cc(O)c2[C@@H]2C[C@H](CN=C=S)CC[C@H]21,14.6
4,CC(C)(CCCCCCN=C=S)c1cc(O)c2c(c1)OC(C)(C)[C@@H]1CC[C@@H](CO)C[C@@H]21,0.8
5,CC1(C)Oc2cc(C3(CCCCCCCC#N)CCCC3)cc(O)c2[C@@H]2C[C@H](CN=C=S)CC[C@H]21,1.9
6,CC1(C)Oc2cc(C3(CCCCCCCN=[N+]=[N-])CCCC3)cc(O)c2[C@@H]2C[C@H](CN=[N+]=[N-])CC[C@H]21,1.2
7,CC1(C)Oc2cc(C3(CCCCCCCN=C=S)CCCC3)cc(O)c2[C@@H]2C[C@H](CO)CC[C@H]21,1.1

# Target: T1, Cannabinoid receptor 2 (Homo sapiens, UniProt P34972)
# T1 sequence (P34972 whole entry): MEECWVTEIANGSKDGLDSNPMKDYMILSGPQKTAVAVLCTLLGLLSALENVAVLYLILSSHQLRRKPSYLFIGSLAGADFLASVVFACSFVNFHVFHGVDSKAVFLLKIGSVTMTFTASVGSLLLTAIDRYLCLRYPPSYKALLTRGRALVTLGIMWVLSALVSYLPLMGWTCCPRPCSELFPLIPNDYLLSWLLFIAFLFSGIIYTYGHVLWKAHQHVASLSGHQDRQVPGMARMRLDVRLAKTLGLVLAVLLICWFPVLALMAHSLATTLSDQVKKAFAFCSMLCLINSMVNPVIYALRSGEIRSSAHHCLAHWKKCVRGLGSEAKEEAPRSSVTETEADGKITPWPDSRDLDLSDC
# Assay: Displacement of [3H]CP55940 from human CB2 expressed in HEK293 cell membrane assessed as inhibition constant incubated for 1 hr by TopCount scintillation counting method
# Format: cell membranes
# Details: not given
# How it was run: as §1
row,Structure (SMILES),Ki [nM]
1,CC1(C)Oc2cc(C3(CCCCCCCC#N)CCCC3)cc(O)c2[C@@H]2C[C@H](CO)CC[C@H]21,0.4
2,CC1(C)Oc2cc(C3(CCCCCCN=C=S)CCCC3)cc(O)c2[C@@H]2C[C@H](CO)CC[C@H]21,1.3
3,CC1(C)Oc2cc(C3(CCCCCCCN=C=S)CCCC3)cc(O)c2[C@@H]2C[C@H](CN=C=S)CC[C@H]21,4.2
4,CC(C)(CCCCCCN=C=S)c1cc(O)c2c(c1)OC(C)(C)[C@@H]1CC[C@@H](CO)C[C@@H]21,3.15
5,CC1(C)Oc2cc(C3(CCCCCCCC#N)CCCC3)cc(O)c2[C@@H]2C[C@H](CN=C=S)CC[C@H]21,0.6
6,CC1(C)Oc2cc(C3(CCCCCCCN=[N+]=[N-])CCCC3)cc(O)c2[C@@H]2C[C@H](CN=[N+]=[N-])CC[C@H]21,1.5
7,CC1(C)Oc2cc(C3(CCCCCCCN=C=S)CCCC3)cc(O)c2[C@@H]2C[C@H](CO)CC[C@H]21,1

# Target: Cannabinoid receptor 1 (Rattus norvegicus) (UniProt P20272)
# Sequence (P20272 whole entry): as the sequence (P20272 whole entry) above
# Assay: Displacement of [3H]CP55940 from rat brain membrane CB1 assessed as reduction in maximum binding capacity at 4 nM incubated for 1 hr by TopCount scintillation counting method relative to control
# Format: cell membranes
# Details: not given
# How it was run: (§2)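 Wash-resistant binding. […] Saturation binding used 25 μg protein, [³H]CP-55,940 at 0.5–23.8 nM and 4 μM unlabeled CP-55,940 for nonspecific binding, 1 h at 30 °C. Samples were filtered and counted by scintillation. Bmax came from one-site fits; % reduction was taken versus untreated control.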
Structure (SMILES),Bmax [%],Activity
CC1(C)Oc2cc(C3(CCCCCCN=C=S)CCCC3)cc(O)c2[C@@H]2C[C@H](CO)CC[C@H]21,39,
CC1(C)Oc2cc(C3(CCCCCCCN=C=S)CCCC3)cc(O)c2[C@@H]2C[C@H](CN=C=S)CC[C@H]21,37,
CC1(C)Oc2cc(C3(CCCCCCCC#N)CCCC3)cc(O)c2[C@@H]2C[C@H](CN=C=S)CC[C@H]21,,inactive
CC1(C)Oc2cc(C3(CCCCCCCN=[N+]=[N-])CCCC3)cc(O)c2[C@@H]2C[C@H](CN=[N+]=[N-])CC[C@H]21,28,

# Same assay, conditions: filed as agonist
row,Structure (SMILES),Bmax [%]
1,CC1(C)Oc2cc(C3(CCCCCCCC#N)CCCC3)cc(O)c2[C@@H]2C[C@H](CO)CC[C@H]21,60
2,CC(C)(CCCCCCN=C=S)c1cc(O)c2c(c1)OC(C)(C)[C@@H]1CC[C@@H](CO)C[C@@H]21,65
3,CC1(C)Oc2cc(C3(CCCCCCCN=C=S)CCCC3)cc(O)c2[C@@H]2C[C@H](CO)CC[C@H]21,51

# Target: T1, Cannabinoid receptor 2
# Assay: Displacement of [3H]CP55940 from CB2 (unknown origin) assessed as reduction in maximum binding capacity at 4 nM incubated for 1 hr by TopCount scintillation counting method relative to control
# Details: not given
# How it was run: as §2
Structure (SMILES),Bmax [%],Activity
CC1(C)Oc2cc(C3(CCCCCCN=C=S)CCCC3)cc(O)c2[C@@H]2C[C@H](CO)CC[C@H]21,34,
CC1(C)Oc2cc(C3(CCCCCCCN=C=S)CCCC3)cc(O)c2[C@@H]2C[C@H](CN=C=S)CC[C@H]21,15,
CC1(C)Oc2cc(C3(CCCCCCCC#N)CCCC3)cc(O)c2[C@@H]2C[C@H](CN=C=S)CC[C@H]21,,inactive
CC1(C)Oc2cc(C3(CCCCCCCN=[N+]=[N-])CCCC3)cc(O)c2[C@@H]2C[C@H](CN=[N+]=[N-])CC[C@H]21,21,
CC1(C)Oc2cc(C3(CCCCCCCN=C=S)CCCC3)cc(O)c2[C@@H]2C[C@H](CO)CC[C@H]21,19,

# Same assay, conditions: filed as agonist
row,Structure (SMILES),Bmax [%]
1,CC1(C)Oc2cc(C3(CCCCCCCC#N)CCCC3)cc(O)c2[C@@H]2C[C@H](CO)CC[C@H]21,40
2,CC(C)(CCCCCCN=C=S)c1cc(O)c2c(c1)OC(C)(C)[C@@H]1CC[C@@H](CO)C[C@@H]21,75

# Target: T2, Cannabinoid receptor 1 (Homo sapiens, UniProt P21554)
# T2 sequence (P21554 whole entry): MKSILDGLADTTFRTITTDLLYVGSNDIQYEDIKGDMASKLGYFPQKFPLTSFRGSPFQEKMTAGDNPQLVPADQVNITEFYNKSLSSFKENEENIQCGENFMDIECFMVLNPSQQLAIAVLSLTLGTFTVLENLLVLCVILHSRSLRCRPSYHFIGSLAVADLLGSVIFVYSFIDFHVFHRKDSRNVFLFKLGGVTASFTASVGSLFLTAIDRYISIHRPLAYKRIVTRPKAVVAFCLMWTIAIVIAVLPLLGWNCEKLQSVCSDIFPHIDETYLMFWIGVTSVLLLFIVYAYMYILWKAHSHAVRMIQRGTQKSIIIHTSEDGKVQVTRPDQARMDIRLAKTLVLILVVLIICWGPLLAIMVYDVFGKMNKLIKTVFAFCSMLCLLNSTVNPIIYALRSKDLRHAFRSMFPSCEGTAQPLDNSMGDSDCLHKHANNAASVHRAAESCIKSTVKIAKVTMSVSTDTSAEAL
# Assay: Agonist activity at 3xHA tagged human CB1 receptor expressed in CHO-K1 cells assessed as reduction in forskolin-stimulated cAMP accumulation by measuring maximal efficacy incubated for 30 mins by cAMP assay relative to CP-55940
# Format: functional, cell-based
# Details: filed as agonist
# How it was run: (§3)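 CHO-K1 cells stably expressing 3xHA-tagged CB1 or CB2, plated at 4000 cells/well in Opti-MEM with 1% FBS for 3 h at 37 °C. Cells cotreated with 25 μM RO-20-1724, 20 μM forskolin and agonist for 30 min at 37 °C, then lysed. cAMP read by HTRF (665/620 nm) after 1 h at room temperature in the dark. Data normalized to vehicle and 100 nM CP-55,940; three-parameter nonlinear regression; ≥4 experiments in duplicate.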
row,Structure (SMILES),Emax [%]
1,CC1(C)Oc2cc(C3(CCCCCCN=C=S)CCCC3)cc(O)c2[C@@H]2C[C@H](CO)CC[C@H]21,104
2,CC(C)(CCCCCCN=C=S)c1cc(O)c2c(c1)OC(C)(C)[C@@H]1CC[C@@H](CO)C[C@@H]21,96
3,CC1(C)Oc2cc(C3(CCCCCCCN=C=S)CCCC3)cc(O)c2[C@@H]2C[C@H](CO)CC[C@H]21,105

# Target: T1, Cannabinoid receptor 2
# Assay: Agonist activity at 3xHA tagged human CB2 receptor expressed in CHO-K1 cells assessed as reduction in forskolin-stimulated cAMP accumulation by measuring maximal efficacy incubated for 30 mins by cAMP assay relative to CP-55940
# Format: functional, cell-based
# Details: filed as agonist
# How it was run: as §3
row,Structure (SMILES),Emax [%]
1,CC1(C)Oc2cc(C3(CCCCCCN=C=S)CCCC3)cc(O)c2[C@@H]2C[C@H](CO)CC[C@H]21,57
2,CC(C)(CCCCCCN=C=S)c1cc(O)c2c(c1)OC(C)(C)[C@@H]1CC[C@@H](CO)C[C@@H]21,107
3,CC1(C)Oc2cc(C3(CCCCCCCN=C=S)CCCC3)cc(O)c2[C@@H]2C[C@H](CO)CC[C@H]21,74

# Target: T2, Cannabinoid receptor 1
# Assay: Agonist activity at 3xHA tagged human CB1 receptor expressed in CHO-K1 cells assessed as reduction in forskolin-stimulated cAMP accumulation incubated for 30 mins by cAMP assay
# Format: functional, cell-based
# Details: not given
row,Structure (SMILES),EC50 [nM]
1,CC1(C)Oc2cc(C3(CCCCCCN=C=S)CCCC3)cc(O)c2[C@@H]2C[C@H](CO)CC[C@H]21,0.52
2,CC(C)(CCCCCCN=C=S)c1cc(O)c2c(c1)OC(C)(C)[C@@H]1CC[C@@H](CO)C[C@@H]21,5.8
3,CC1(C)Oc2cc(C3(CCCCCCCN=C=S)CCCC3)cc(O)c2[C@@H]2C[C@H](CO)CC[C@H]21,0.43

# Target: T1, Cannabinoid receptor 2
# Assay: Agonist activity at 3xHA tagged human CB2 receptor expressed in CHO-K1 cells assessed as reduction in forskolin-stimulated cAMP accumulation incubated for 30 mins by cAMP assay
# Format: functional, cell-based
# Details: not given
row,Structure (SMILES),EC50 [nM]
1,CC1(C)Oc2cc(C3(CCCCCCN=C=S)CCCC3)cc(O)c2[C@@H]2C[C@H](CO)CC[C@H]21,2.7
2,CC(C)(CCCCCCN=C=S)c1cc(O)c2c(c1)OC(C)(C)[C@@H]1CC[C@@H](CO)C[C@@H]21,5.5
3,CC1(C)Oc2cc(C3(CCCCCCCN=C=S)CCCC3)cc(O)c2[C@@H]2C[C@H](CO)CC[C@H]21,0.39
